Data from ChEMBL document CHEMBL2401720, “Synthesis and structure-activity relationship studies of O-biphenyl-3-yl carbamates as peripherally restricted fatty acid amide hydrolase inhibitors” (J Med Chem, 2013).
Active and inactive are the calls of the source. The rule behind the calls is not given here.

Experiments:
Mus musculus [1] = assay: In vivo inhibition of FAAH in ip dosed Swiss Webster mouse peripheral tissue; type: functional
Mus musculus [2] = assay: In vivo inhibition of FAAH in ip dosed Swiss Webster mouse liver; type: functional
Mus musculus [3] = assay: In vivo inhibition of FAAH in sc dosed Swiss Webster mouse brain using [3H]-ethanolamine as substrate after 1 hr by liquid scintillation counting analysis; type: functional, organism-based
Mus musculus [4] = assay: In vivo inhibition of FAAH in Swiss Webster mouse brain using [3H]-ethanolamine as substrate at 25 mg/kg, sc after 1 hr by liquid scintillation counting analysis in presence of Abcg2 inhibitor Ko-143; type: functional, organism-based; parameters: dose 25 mg/kg
Method in brief: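 Adult male Swiss-Webster mice (25-30 g) got Ko-143 (15 mg/kg, i.p., in saline/PEG400/Tween80 18:1:1 with 30% DMSO) 20 min before a single s.c. dose of inhibitor in the same vehicle without DMSO. Brain taken 1 h later and homogenate supernatant (1000 × g) assayed: 37°C, 30 min, pH 7.5 Tris, 0.05% BSA, 10 μM anandamide plus [ethanolamine-3H]anandamide, aqueous-phase scintillation counting; mean ± s.e.m., n = 3-4.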

Mus musculus [5] = assay: In vivo inhibition of FAAH in ip dosed Swiss Webster mouse brain using [3H]-ethanolamine as substrate after 1 hr by liquid scintillation counting analysis; type: functional
Mus musculus [6] = assay: In vivo inhibition of FAAH in Swiss Webster mouse brain using [3H]-ethanolamine as substrate at 1 mg/kg, ip after 1 hr by liquid scintillation counting analysis relative to control; type: functional; details: route intraperitoneal
Mus musculus [7] = assay: In vivo inhibition of FAAH in Swiss Webster mouse liver using [3H]-ethanolamine as substrate at 1 mg/kg, ip after 1 hr by liquid scintillation counting analysis relative to control; type: functional; details: route intraperitoneal
Mus musculus [8] = assay: In vivo inhibition of FAAH in Swiss Webster mouse brain using [3H]-ethanolamine as substrate at 40 mg/kg, sc after 1 hr by liquid scintillation counting analysis in presence of Abcg2 inhibitor Ko-143; type: functional, organism-based; parameters: dose 40 mg/kg
Mus musculus [9] = assay: In vivo inhibition of FAAH in Swiss Webster mouse brain using [3H]-ethanolamine as substrate at 75 mg/kg, sc after 1 hr by liquid scintillation counting analysis; type: functional, organism-based; parameters: dose 75 mg/kg
[10] = target: T1, Fatty-acid amide hydrolase 1 (Rattus norvegicus, UniProt P97612); assay: Inhibition of Wistar rat brain FAAH using [3H]-ethanolamine as substrate preincubated for 20 mins followed by substrate addition by liquid scintillation counting analysis
T1 sequence (P97612 whole entry): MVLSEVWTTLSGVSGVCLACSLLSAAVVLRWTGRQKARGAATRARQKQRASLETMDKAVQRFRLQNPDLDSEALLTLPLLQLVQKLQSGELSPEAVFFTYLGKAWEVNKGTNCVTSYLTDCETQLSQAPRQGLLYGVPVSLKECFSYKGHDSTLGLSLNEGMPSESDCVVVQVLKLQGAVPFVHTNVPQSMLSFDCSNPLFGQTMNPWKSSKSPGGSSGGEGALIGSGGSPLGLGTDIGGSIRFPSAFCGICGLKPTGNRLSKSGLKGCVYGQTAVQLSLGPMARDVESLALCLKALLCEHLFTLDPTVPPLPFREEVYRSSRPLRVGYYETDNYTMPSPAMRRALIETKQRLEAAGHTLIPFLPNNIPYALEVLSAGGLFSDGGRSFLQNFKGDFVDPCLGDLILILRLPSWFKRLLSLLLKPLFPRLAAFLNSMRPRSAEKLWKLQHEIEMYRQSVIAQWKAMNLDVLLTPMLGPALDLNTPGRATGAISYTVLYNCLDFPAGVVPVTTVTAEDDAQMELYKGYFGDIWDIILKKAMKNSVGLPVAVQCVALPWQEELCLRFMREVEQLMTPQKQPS
Method in brief: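 FAAH source was the membrane homogenate of Wistar rat brain (50 μg protein). It was preincubated with inhibitor for 20 min at 37°C, then incubated 30 min at 37°C in Tris 50 mM pH 7.5 with 0.05% fatty acid-free BSA, 10 μM anandamide and anandamide[ethanolamine-3H]. The reaction was stopped with chloroform/methanol (1:1), and aqueous-layer radioactivity was counted by liquid scintillation to give IC50.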

## NC(=O)c1cccc(-c2cc(OC(=O)NC3CCCCC3)ccc2O)c1
Mus musculus [1]
  ED50: 0.2 mg/kg
Mus musculus [2]
  ED50: 0.2 mg/kg
Mus musculus [3]
  inhibition: Dose-dependent effect
Mus musculus [4]
  inhibition: Active
Mus musculus [5]
  ED50: 40 mg/kg
Mus musculus [6]
  inhibition in vivo at 1 mg/kg: -3%
Mus musculus [7]
  inhibition in vivo at 1 mg/kg: 91.7%

## NC(=O)c1cccc(-c2cc(O)cc(OC(=O)NC3CCCCC3)c2)c1
Mus musculus [3]
  inhibition: Dose-dependent effect
Mus musculus [8]
  inhibition: Active
Mus musculus [5]
  ED50: 75 mg/kg
Mus musculus [6]
  inhibition in vivo at 1 mg/kg: -4.2%
Mus musculus [7]
  inhibition in vivo at 1 mg/kg: 89.5%

## NC(=O)c1cccc(-c2cc(OC(=O)NC3CCCCC3)ccc2C(=O)O)c1
Mus musculus [9]
  inhibition: inactive
Mus musculus [3]
  inhibition: Dose-dependent effect
Mus musculus [8]
  inhibition: inactive
Mus musculus [6]
  inhibition in vivo at 1 mg/kg: -2.1%
Mus musculus [7]
  inhibition in vivo at 1 mg/kg: 86.3%

## CC(O)c1cccc(-c2cc(OC(=O)NC3CCCCC3)ccc2O)c1 (stereo not given)
Mus musculus [6]
  inhibition in vivo at 1 mg/kg: 89.6%
Mus musculus [7]
  inhibition in vivo at 1 mg/kg: 80.9%
[10]
  IC50: 2 nM
